# Measured values from ChEMBL document CHEMBL3228033, “Cyclic amidine inhibitors of indolamine N-methyltransferase” (J Med Chem, 1979).
# Tested on: Oryctolagus cuniculus
# Assay: In vivo inhibition of New Zealand white rabbit INMT-mediated [14C]NMT to [14C]DMT conversion in brain at 0.5 %, po in drinking water for 5 days
# Assay type: functional
# In short: (§1)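 Male NZW rabbits (400-500 g), three per group, given 0.5% (v/v) in drinking water for 5 days; controls water. Day 5: pheniprazine 5 mg/kg iv, then 6 h later 25 µCi (0.5 mg) [14C]NMT iv. After 5 min, decapitation; lung and brain frozen in liquid nitrogen. [14C]DMT counted as cpm/g tissue. Values are means of three animals, with Student's t test.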
row,SMILES,inhibition (INH)
1,C1CN2CCSCC2=N1.O=C(O)/C=C/C(=O)O,57%

# Tested on: Oryctolagus cuniculus
# Assay: In vivo inhibition of New Zealand white rabbit lung INMT at 0.02 %, po in drinking water for 12 days
# Assay type: functional
# In short: (§2)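 Male NZW rabbits, three per group, received compound in drinking water (pH 7) throughout, with water for controls. Afterwards decapitated and bled out. Crude lung INMT (54 000g supernatant) assayed by the standard in vitro [14C]SAM/NMT method. Activity taken as cpm/mg protein after 1 h at 37 °C, read in the toluene-isoamyl alcohol phase. Means ± SEM.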
row,SMILES,inhibition (INH)
1,CN1CCSC1=N.I,76%

# Tested on: Oryctolagus cuniculus
# Assay: In vivo inhibition of New Zealand white rabbit INMT-mediated [14C]NMT to [14C]DMT conversion in lung at 0.5 %, po in drinking water for 5 days
# Assay type: functional
# In short: as §1
row,SMILES,inhibition (INH)
1,C1CN2CCSCC2=N1.O=C(O)/C=C/C(=O)O,64%

# Target: Indolethylamine N-methyltransferase (Oryctolagus cuniculus, UniProt O97972)
# Sequence (O97972 whole entry): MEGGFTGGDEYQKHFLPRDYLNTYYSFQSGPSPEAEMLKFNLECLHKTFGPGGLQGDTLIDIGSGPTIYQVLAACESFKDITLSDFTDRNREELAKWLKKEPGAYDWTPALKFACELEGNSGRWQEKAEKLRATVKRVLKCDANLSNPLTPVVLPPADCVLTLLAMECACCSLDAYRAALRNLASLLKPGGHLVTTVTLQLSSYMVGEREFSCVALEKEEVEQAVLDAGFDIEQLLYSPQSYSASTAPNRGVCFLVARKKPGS
# Assay: Inhibition of New Zealand white rabbit lung INMT using N-methyltryptamine as substrate after 60 to 90 mins by liquid scintillation counting in presence of S-methyl-[14C]adenosylmethionine
# In short: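 Enzyme from male rabbit lung: homogenate in 0.15 M KCl with 10^-4 M DTT and EDTA, 50 000 g supernatant, 40-60% ammonium sulfate fraction dialysed (some runs further Sephadex G-150 purified). Incubation in potassium phosphate pH 7.9 with N-methyltryptamine and S-[methyl-14C]adenosylmethionine, test compound in water or 5% DMSO, 37 °C. Stopped with borate pH 10; 14C-DMT extracted into isoamyl alcohol.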
row,IC50,SMILES
1,0.8 µM,CN1CCSC1=N.I
2,0.2 µM,CCN1CCSC1=N
3,9.9 µM,CCCN1CCSC1=N
4,13.8 µM,C#CCN1CCSC1=N
5,1.5 µM,CNN1CCSC1=N
6,7.9 µM,CC1CN(C)C(=N)S1 (stereo not drawn)
7,2 µM,Cn1ccsc1=N
8,6.9 µM,C/N=c1\ccsn1C
9,40 µM,CN1CCOC1=N
10,1.5 µM,CN1CCCC1=N
11,6.3 µM,CN1CCSCC1=N
12,2 µM,CN1CCCSC1=N
13,1.8 µM,CCN1CCCSC1=N
14,3 µM,CN1C=CSCC1=N
15,9.8 µM,C/N=C1\CSC=CN1C
16,2 µM,CN1C=CCSC1=N
17,1.6 µM,Cn1ccccc1=N
18,2.8 µM,Cc1ccn(C)c(=N)c1
19,69.8 µM,Cn1cc(F)ccc1=N
20,5.3 µM,Cn1c(F)cccc1=N
21,6.2 µM,Cn1c(N)cccc1=N
22,0.9 µM,CN1CCC=CC1=N
23,> 5260 µM,Cn1ccncc1=N
24,19.6 µM,Cc1cc(=N)sn1C
25,6.2 µM,Cn1ccc(=N)cc1

# The remaining lines, values behind:
row,SMILES,IC50
1,C1CCC2=NCCCN2CC1,8 µM
2,CC(C)CN1CCCC1=N,19.4 µM
3,C1CN=C2CCCN2C1,1.67 µM
4,C1CCN2CCCC2=NC1,74.8 µM
5,C1CCN2CCCN=C2C1,0.7 µM
6,CC1CC2=NCCCN2C1 (stereo not drawn),7 µM
7,CC1CCC2=NCCCN21 (stereo not drawn),13.2 µM
8,C(=C1/CCC2=NCCCN21)/c1ccccc1,37.1 µM
9,C=C1CN=C2CCCN2C1,43.3 µM
10,ClC1CCCN2CCN=C12 (stereo not drawn),52.2 µM
11,C1CC2=NCCN2C1,0.04 µM
12,CC1CC2=NCCN2C1 (stereo not drawn),3.8 µM
13,CC1(C)CC2=NCCN2C1,54.2 µM
14,CC1CCC2=NCCN21 (stereo not drawn),9.3 µM
15,C1CCC2(CC1)CCC1=NCCN12,141 µM
16,c1ccc(C2CC3=NCCN3C2)cc1 (stereo not drawn),> 330 µM
17,c1ccc(C2(c3ccccc3)CC3=NCCN3C2)cc1,> 330 µM
18,c1cn2c(n1)CCC2,83.1 µM
19,c1ccc2c(c1)CN1CCN=C21,> 330 µM

row,SMILES,IC50
1,c1ccc2c(c1)CC1C2CC2=NCCN21 (stereo not drawn),16.4 µM
2,C1CN2C(=N1)C1CC3CC(C1)CC2C3,> 330 µM
3,C1CCN2CCN=C2C1,0.17 µM
4,C1CN2CCOCC2=N1,13.8 µM
5,C1CN2CCSCC2=N1.O=C(O)/C=C/C(=O)O,0.5 µM
6,CC1CN2CCN=C2CS1 (stereo not drawn),30.3 µM
7,[O-][S+]1CCN2CCN=C2C1 (stereo not drawn),3.6 µM
8,C1=CN2CCN=C2CS1,18 µM
9,CC1=CSCC2=NCCN12,45.4 µM
10,c1ccc2c(c1)SCC1=NCCN12,> 330 µM
11,C/N=C1\SCCN1C,8.1 µM
12,C/N=C1/NCCS1,7.7 µM
13,C=CCN1CCSC1=N,7.1 µM
14,Cn1cc(C(F)(F)F)sc1=N,> 88.6 µM
15,C/N=c1\cnsn1C,5.2 µM
16,C/N=C1\CCCN1,27.1 µM
17,CCN1CCCC1=N,1.6 µM
18,N=C1CCCN1C1CC1,67 µM
19,CCOC(CN1CCCC1=N)OCC,> 106 µM

row,SMILES,IC50
1,N=C1CCCN1CCc1ccccc1,3720 µM
2,CN1CCC/C1=N\CC(F)(F)F,> 92.6 µM
3,C/N=C1\CCCN1C,31.2 µM
4,CN1CCC/C1=N\C1CC1,> 10.3 µM
5,C=CCn1ccccc1=N,1.58 µM
6,N=c1ccccn1CC(F)(F)F,> 9.7 µM
7,Cn1cccc/c1=N\CC(F)(F)F,> 9.2 µM
8,Cn1cccc/c1=N\CCO,> 8.9 µM
9,Cn1cccc/c1=N\C1CC1,> 10.1 µM
10,Cn1cccc(C#N)c1=N,179 µM
11,C/N=c1\cccc(F)n1C,74 µM
12,C/N=c1\cccc(NC)n1C,13.1 µM
13,CCOc1cccc(=N)n1C,> 10.3 µM
14,N#CCn1ccc(=N)cc1,> 148 µM
15,C[n+]1ccccc1CC#N,> 11.7 µM
16,C[N+]1=C2CCCN2CCC1,38.7 µM
17,N=C1SCCN1Cc1ccncc1,> 6.9 µM
18,NC1=NCCC1,33.6 µM

# Target: Indolethylamine N-methyltransferase (Homo sapiens, UniProt O95050)
# Sequence (O95050 whole entry): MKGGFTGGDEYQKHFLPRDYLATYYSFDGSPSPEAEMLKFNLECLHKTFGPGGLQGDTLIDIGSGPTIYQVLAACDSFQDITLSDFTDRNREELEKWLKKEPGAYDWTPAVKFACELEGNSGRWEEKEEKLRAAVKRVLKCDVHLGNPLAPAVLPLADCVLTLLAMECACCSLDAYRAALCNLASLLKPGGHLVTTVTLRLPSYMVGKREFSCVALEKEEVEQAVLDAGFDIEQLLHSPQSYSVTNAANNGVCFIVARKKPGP
# Assay: Inhibition of human lung INMT using N-methyltryptamine as substrate after 90 mins by liquid scintillation counting in presence of S-methyl-[14C]adenosylmethionine
row,IC50,SMILES
1,852 µM,C1CCN2CCCC2=NC1
2,> 86.6 µM,Cn1cc(C(F)(F)F)sc1=N

row,SMILES,IC50
1,C1CCC2=NCCCN2CC1,25.7 µM

# Tested on: Oryctolagus cuniculus
# Assay: In vivo inhibition of New Zealand white rabbit lung INMT at 0.5 %, po in drinking water for 5 days
# Assay type: functional
# In short: as §2
row,SMILES,inhibition (INH)
1,C1CN2CCSCC2=N1.O=C(O)/C=C/C(=O)O,75%
